Results from ChEMBL document CHEMBL4715796, “Discovery of Chromane Containing Hepatitis C Virus (HCV) NS5A Inhibitors with Improved Potency against Resistance-Associated Variants” (J Med Chem, 2016).

Experiments:
Type in all cases: cell-based
[1] = tested on: Nonstructural protein 5A (Hepatitis C virus), Q5L478 [UNDEFINED MUTATION]; test: Inhibition of NS5A L31V mutant in Hepatitis C virus subtype 1a infected in human HuH7 cells assessed as reduction in viral replication by luciferase reporter gene assay; conditions: Huh-7
Summary of the method: (§1)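 NS5A resistance variants engineered into GT1a-H77 or GT1b-Con1 replicons. Each variant replicon is transfected transiently by electroporation into a Huh7-derived cell line. Percent inhibition is taken from the drop in luciferase signal at each compound concentration, and EC90 is calculated from these. Values are means of at least two experiments.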

[2] = tested on: T1, Nonstructural protein 5A (Hepatitis C virus), Q5L478 [Y93H]; test: Inhibition of NS5A Y93H mutant in Hepatitis C virus subtype 1a infected in human HuH7 cells assessed as reduction in viral replication by luciferase reporter gene assay; conditions: Huh-7; summary of the method: as §1
T1 sequence (whole entry): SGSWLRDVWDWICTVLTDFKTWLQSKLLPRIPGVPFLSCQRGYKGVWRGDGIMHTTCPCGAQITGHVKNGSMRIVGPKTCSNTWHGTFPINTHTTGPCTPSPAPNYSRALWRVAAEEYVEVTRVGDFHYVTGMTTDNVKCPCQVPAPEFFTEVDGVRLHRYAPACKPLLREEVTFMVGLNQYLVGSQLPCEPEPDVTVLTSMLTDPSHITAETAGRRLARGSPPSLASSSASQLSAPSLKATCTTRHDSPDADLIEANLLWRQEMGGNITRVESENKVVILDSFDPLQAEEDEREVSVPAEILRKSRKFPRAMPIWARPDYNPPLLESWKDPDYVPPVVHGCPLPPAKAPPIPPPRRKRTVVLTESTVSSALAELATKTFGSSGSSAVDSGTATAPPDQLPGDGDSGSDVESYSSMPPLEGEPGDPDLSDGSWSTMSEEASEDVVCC

[3] = tested on: Huh-7; test: Inhibition of NS5A in Hepatitis C virus subtype 3a infected in human HuH7 cells assessed as reduction in viral replication by luciferase reporter gene assay
Summary of the method: (§2)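 Transient replicon assay with GT1a-H77, GT1b-Con1 or chimeric replicons, electroporated into a Huh7-derived cell line. Percent inhibition of replication, read as a drop in luciferase signal, was calculated at each concentration to give EC90. Values are means of at least two experiments.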

[4] = tested on: Huh-7; test: Inhibition of NS5A in Hepatitis C virus subtype 2b infected in human HuH7 cells assessed as reduction in viral replication by luciferase reporter gene assay; summary of the method: as §2
[5] = tested on: Huh-7; test: Inhibition of NS5A in Hepatitis C virus subtype 1a infected in human HuH7 cells assessed as reduction in viral replication by luciferase reporter gene assay; summary of the method: as §2
[6] = tested on: Huh-7; test: Inhibition of NS5A in Hepatitis C virus subtype 4a infected in human HuH7 cells assessed as reduction in viral replication by luciferase reporter gene assay; summary of the method: as §2
[7] = tested on: Huh-7; test: Inhibition of NS5A in Hepatitis C virus subtype 1b infected in human HuH7 cells assessed as reduction in viral replication by luciferase reporter gene assay; summary of the method: as §2

| Structure (SMILES) | EC90 [1] [nM] | EC90 [2] [nM] | EC90 [3] [nM] | EC90 [4] [nM] | EC90 [5] [nM] | EC90 [6] [nM] | EC90 [7] [nM] |
| --- | --- | --- | --- | --- | --- | --- | --- |
| COC(=O)N[C@H](C(=O)N1CCC[C@H]1c1ncc(-c2cc(F)c3c(c2)OC(c2ccc4cccnc4c2)n2c-3cc3cc(-c4cnc([C@@H]5CCCN5C(=O)[C@@H](NC(=O)OC)C(C)C)[nH]4)ccc32)[nH]1)C(C)C (stereo not given in full) | 0.2 | 4 | 0.3 | 3 | 0.01 |  |  |
| COC(=O)N[C@H](C(=O)N1CCC[C@H]1c1ncc(-c2cc(F)c3c(c2)OC(c2ccc4c(c2)O[C@H](C)CC4)n2c-3cc3cc(-c4cnc([C@@H]5CCCN5C(=O)[C@@H](NC(=O)OC)C(C)C)[nH]4)ccc32)[nH]1)C(C)C (stereo not given in full) | 0.02 | 0.7 | 0.01 | 0.9 | 0.003 | 0.005 | 0.005 |
| COC(=O)N[C@H](C(=O)N1CCC[C@H]1c1ncc(-c2cc(F)c3c(c2)OC(c2cccc4ccccc24)n2c-3cc3cc(-c4cnc([C@@H]5CCCN5C(=O)[C@@H](NC(=O)OC)C(C)C)[nH]4)ccc32)[nH]1)C(C)C (stereo not given in full) | 0.09 | 32 | 0.1 | 31 | 0.01 |  |  |
| COC(=O)N[C@H](C(=O)N1CCC[C@H]1c1ncc(-c2cc(F)c3c(c2)OC(c2ccc4c(c2)O[C@@H](C)CC4)n2c-3cc3cc(-c4cnc([C@@H]5CCCN5C(=O)[C@@H](NC(=O)OC)C(C)C)[nH]4)ccc32)[nH]1)C(C)C (stereo not given in full) | 0.04 | 0.9 | 0.009 | 0.7 | 0.007 | 0.007 | 0.005 |
| COC(=O)N[C@H](C(=O)N1CCC[C@H]1c1ncc(-c2cc(F)c3c(c2)OC(c2ccc4c(c2)CC2CC2(C)O4)n2c-3cc3cc(-c4cnc([C@@H]5CCCN5C(=O)[C@@H](NC(=O)OC)C(C)C)[nH]4)ccc32)[nH]1)C(C)C (mixture of isomers) |  | 1 | 0.03 | 5 | 0.005 |  |  |
| COC(=O)N[C@H](C(=O)N1CCC[C@H]1c1ncc(-c2cc(F)c3c(c2)OC(c2ccc4c(c2)CCC(C)(C)O4)n2c-3cc3cc(-c4cnc([C@@H]5CCCN5C(=O)[C@@H](NC(=O)OC)C(C)C)[nH]4)ccc32)[nH]1)C(C)C (stereo not given in full) |  | 0.9 | 0.03 | 2 | 0.005 |  |  |
| COC(=O)N[C@H](C(=O)N1CCC[C@H]1c1ncc(-c2cc(F)c3c(c2)OC(c2ccc4c(c2)OC(F)(F)O4)n2c-3cc3cc(-c4cnc([C@@H]5CCCN5C(=O)[C@@H](NC(=O)OC)C(C)C)[nH]4)ccc32)[nH]1)C(C)C (stereo not given in full) | 0.5 | 8 | 0.1 | 5 | 0.004 |  |  |
| COC(=O)N[C@H](C(=O)N1CCC[C@H]1c1ncc(-c2cc(F)c3c(c2)OC(c2ccc4c(c2)OCCC4(F)F)n2c-3cc3cc(-c4cnc([C@@H]5CCCN5C(=O)[C@@H](NC(=O)OC)C(C)C)[nH]4)ccc32)[nH]1)C(C)C (stereo not given in full) | 0.01 | 0.7 | 0.007 | 0.2 | 0.002 | 0.002 | 0.002 |
| COC(=O)N[C@H](C(=O)N1CCC[C@H]1c1ncc(-c2cc(F)c3c(c2)OC(c2ccc4c(c2)OCC(=O)N4C)n2c-3cc3cc(-c4cnc([C@@H]5CCCN5C(=O)[C@@H](NC(=O)OC)C(C)C)[nH]4)ccc32)[nH]1)C(C)C (stereo not given in full) |  | 3 | 0.01 | 2 | 0.002 |  |  |
| COC(=O)N[C@H](C(=O)N1CCC[C@H]1c1ncc(-c2cc(F)c3c(c2)OC(c2ccc4c(c2)OCC(=O)N4)n2c-3cc3cc(-c4cnc([C@@H]5CCCN5C(=O)[C@@H](NC(=O)OC)C(C)C)[nH]4)ccc32)[nH]1)C(C)C (stereo not given in full) |  | 32 | 0.4 | 22 | 0.01 |  |  |
| COC(=O)N[C@H](C(=O)N1CCC[C@H]1c1ncc(-c2cc(F)c3c(c2)OC(c2ccc4c(c2)CCCO4)n2c-3cc3cc(-c4cnc([C@@H]5CCCN5C(=O)[C@@H](NC(=O)OC)C(C)C)[nH]4)ccc32)[nH]1)C(C)C (stereo not given in full) |  | 4 | 0.02 | 7 | 0.003 |  |  |
| COC(=O)N[C@H](C(=O)N1CCC[C@H]1c1ncc(-c2cc(F)c3c(c2)OC(c2ccc4c(c2)OCO4)n2c-3cc3cc(-c4cnc([C@@H]5CCCN5C(=O)[C@@H](NC(=O)OC)C(C)C)[nH]4)ccc32)[nH]1)C(C)C (stereo not given in full) | 0.2 | 4 | 1 | 3 | 0.008 |  |  |
| COC(=O)N[C@H](C(=O)N1CCC[C@H]1c1ncc(-c2cc(F)c3c(c2)OC(c2ccc4c(c2)CCCC4)n2c-3cc3cc(-c4cnc([C@@H]5CCCN5C(=O)[C@@H](NC(=O)OC)C(C)C)[nH]4)ccc32)[nH]1)C(C)C (stereo not given in full) |  | 2 | 0.01 | 2 | 0.005 |  |  |
| COC(=O)N[C@H](C(=O)N1CCC[C@H]1c1ncc(-c2cc(F)c3c(c2)OC(c2ccc4ccccc4c2)n2c-3cc3cc(-c4cnc([C@@H]5CCCN5C(=O)[C@@H](NC(=O)OC)C(C)C)[nH]4)ccc32)[nH]1)C(C)C (stereo not given in full) | 0.2 | 7 | 0.04 | 1 | 0.02 |  |  |
| COC(=O)N[C@H](C(=O)N1CCC[C@H]1c1ncc(-c2cc(F)c3c(c2)OC(c2ccc4c(c2)COC4)n2c-3cc3cc(-c4cnc([C@@H]5CCCN5C(=O)[C@@H](NC(=O)OC)C(C)C)[nH]4)ccc32)[nH]1)C(C)C (stereo not given in full) |  | 5 | 0.02 | 2 | 0.003 |  |  |
| COC(=O)N[C@H](C(=O)N1CCC[C@H]1c1ncc(-c2cc(F)c3c(c2)OC(c2ccc4c(c2)CC[C@@H](C)O4)n2c-3cc3cc(-c4cnc([C@@H]5CCCN5C(=O)[C@@H](NC(=O)OC)C(C)C)[nH]4)ccc32)[nH]1)C(C)C (stereo not given in full) |  | 2 | 0.02 | 7 | 0.005 |  |  |
| COC(=O)N[C@H](C(=O)N1CCC[C@H]1c1ncc(-c2cc(F)c3c(c2)OC(c2ccc4c(c2)OCC4)n2c-3cc3cc(-c4cnc([C@@H]5CCCN5C(=O)[C@@H](NC(=O)OC)C(C)C)[nH]4)ccc32)[nH]1)C(C)C (mixture of isomers) | 0.5 | 6 | 0.1 | 3 | 0.02 |  |  |
| COC(=O)N[C@H](C(=O)N1CCC[C@H]1c1ncc(-c2cc(F)c3c(c2)OC(c2ccc4c(c2)COCC4)n2c-3cc3cc(-c4cnc([C@@H]5CCCN5C(=O)[C@@H](NC(=O)OC)C(C)C)[nH]4)ccc32)[nH]1)C(C)C (stereo not given in full) |  | 2 | 0.02 | 4 | 0.003 |  |  |
| COC(=O)N[C@H](C(=O)N1CCC[C@H]1c1ncc(-c2cc(F)c3c(c2)OC(c2ccc4c(c2)CC[C@H](C)O4)n2c-3cc3cc(-c4cnc([C@@H]5CCCN5C(=O)[C@@H](NC(=O)OC)C(C)C)[nH]4)ccc32)[nH]1)C(C)C (stereo not given in full) |  | 3 | 0.01 | 7 | 0.004 |  |  |
| COC(=O)N[C@H](C(=O)N1CCC[C@H]1c1ncc(-c2cc(F)c3c(c2)OC(c2ccc4c(c2)OC(C)(C)CC4)n2c-3cc3cc(-c4cnc([C@@H]5CCCN5C(=O)[C@@H](NC(=O)OC)C(C)C)[nH]4)ccc32)[nH]1)C(C)C (stereo not given in full) |  | 1 | 0.02 | 2 | 0.005 |  |  |
